Measured values published in ChEMBL document CHEMBL1806387, “Discovery of 1,2,4-thiadiazolidine-3,5-dione analogs that exhibit unusual and selective rapid cell death kinetics against acute myelogenous leukemia cells in culture” (Bioorg Med Chem Lett, 2011).
The source made the active and inactive calls. The calls are words filed in the database; no cut-off is given here.

What was measured:
MV4-11 [1] = assay: Cytotoxicity against human MV411 cells after 24 hrs by Annexin V-Fluorescein isothiocyanate and 7-aminoactinomycin D staining; assay type: functional; conditions: MV4-11, 24 h, read-out: LD50 (the source's name)
Method in brief: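 MV4-11 human AML cells (ATCC) seeded at 300,000 cells/mL in IMDM with 10% FBS. Cells exposed to at least 4 concentrations for 24 hours. Stained with Annexin V-FITC and 7-AAD, then run on flow cytometry (BD LSRII) 15 minutes later. Viable cells gated as Annexin V-negative/7-AAD-negative and expressed as percent of untreated control.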

[2] = Cytotoxicity against human hematopoietic stem cells assessed as reduction of cell viability after 24 hrs by Annexin V-Fluorescein isothiocyanate and 7-aminoactinomycin D staining; assay type: cell-based
MV4-11 [3] = assay: Cytotoxicity against human MV411 cells assessed as reduction of cell viability at 5 uM after 30 mins by Annexin V-Fluorescein isothiocyanate and 7-aminoactinomycin D staining; assay type: functional
Method in brief: (§1)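 MV4-11 cells (ATCC) seeded at 300,000 cells/mL in IMDM with 10% FBS and exposed to compound for the stated time in time-course runs. Cells stained with Annexin V-FITC plus 7-AAD and read by flow cytometry 15 minutes later. Viability is the Annexin V-negative/7-AAD-negative fraction, expressed relative to untreated control.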

MV4-11 [4] = assay: Cytotoxicity against human MV411 cells assessed as reduction of cell viability at 10 uM after 2 hrs by Annexin V-Fluorescein isothiocyanate and 7-aminoactinomycin D staining; assay type: functional, cell-based; method in brief: as §1
MV4-11 [5] = assay: Cytotoxicity against human MV411 cells assessed as reduction of cell viability at 20 uM after 2 hrs by Annexin V-Fluorescein isothiocyanate and 7-aminoactinomycin D staining; assay type: functional, cell-based; method in brief: as §1
MV4-11 [6] = assay: Cytotoxicity against human MV411 cells assessed as reduction of cell viability at 5 uM after 24 hrs by Annexin V-Fluorescein isothiocyanate and 7-aminoactinomycin D staining; assay type: functional, cell-based; method in brief: as §1
MV4-11 [7] = assay: Cytotoxicity against human MV411 cells assessed as reduction of cell viability at 10 uM after 24 hrs by Annexin V-Fluorescein isothiocyanate and 7-aminoactinomycin D staining; assay type: functional, cell-based; method in brief: as §1
MV4-11 [8] = assay: Cytotoxicity against human MV411 cells assessed as reduction of cell viability at 20 uM after 30 mins by Annexin V-Fluorescein isothiocyanate and 7-aminoactinomycin D staining; assay type: functional; method in brief: as §1
MV4-11 [9] = assay: Cytotoxicity against human MV411 cells assessed as reduction of cell viability at 10 uM after 30 mins by Annexin V-Fluorescein isothiocyanate and 7-aminoactinomycin D staining; assay type: functional, cell-based; method in brief: as §1
MV4-11 [10] = assay: Cytotoxicity against human MV411 cells assessed as reduction of cell viability at 5 uM after 1 to 2 hrs by Annexin V-Fluorescein isothiocyanate and 7-aminoactinomycin D staining; assay type: functional, cell-based; method in brief: as §1

SMILES: O=C([O-])c1ccc(Cn2c(=O)sn(CCCl)c2=O)cc1.[Na+]
- CC50 (MV4-11 [1]): > 20 µM
- Activity [2]: Non-toxic

SMILES: Cl.NCc1ccc(Cn2c(=O)sn(CCBr)c2=O)cc1
- CC50 (MV4-11 [1]): 4.51 µM
- Activity [2]: Non-toxic

SMILES: O=c1sn(CCBr)c(=O)n1Cc1ccccc1
- CC50 (MV4-11 [1]): 3.5 µM
- Activity [2]: Non-toxic
- Activity (MV4-11 [3]): 50%
- Activity (MV4-11 [4]): Active

SMILES: C=CCn1sc(=O)n(Cc2ccc(CN)cc2)c1=O.Cl
- CC50 (MV4-11 [1]): 6.7 µM
- Activity [2]: Non-toxic

SMILES: CCn1sc(=O)n(Cc2ccccc2)c1=O [KRM-7777]
- CC50 (MV4-11 [1]): 9.21 µM
- Activity [2]: Non-toxic

SMILES: Cl.NCc1ccc(Cn2c(=O)sn(CCCl)c2=O)cc1
- CC50 (MV4-11 [1]): 3.01 µM
- Activity [2]: Non-toxic

SMILES: C=CCn1sc(=O)n(Cc2ccccc2)c1=O
- CC50 (MV4-11 [1]): 9.2 µM
- Activity (MV4-11 [5]): Active
- Activity [2]: Non-toxic
- Activity (MV4-11 [6]): inactive
- Activity (MV4-11 [7]): Active
- Activity (MV4-11 [8]): 50%

SMILES: CCCn1sc(=O)n(Cc2ccccc2)c1=O
- CC50 (MV4-11 [1]): 11.6 µM
- Activity [2]: Non-toxic

SMILES: Cn1sc(=O)n(Cc2ccccc2)c1=O
- CC50 (MV4-11 [1]): 4.01 µM
- Activity (MV4-11 [5]): Active
- Activity [2]: Non-toxic

SMILES: O=c1sn(CCCl)c(=O)n1Cc1ccccc1
- CC50 (MV4-11 [1]): 2.03 µM
- Activity [2]: Non-toxic
- Activity (MV4-11 [9]): Active
- Activity (MV4-11 [10]): Active

SMILES: Cl.NCc1cccc(Cn2c(=O)sn(CCCl)c2=O)c1
- CC50 (MV4-11 [1]): 4.4 µM
- Activity [2]: Non-toxic

SMILES: CCn1sc(=O)n(Cc2ccc(CN)cc2)c1=O.Cl
- CC50 (MV4-11 [1]): 15.5 µM
- Activity [2]: Non-toxic
